Laboratory results as given in ChEMBL document CHEMBL4270537, “Design and biological evaluation of novel triaryl pyrazoline derivatives with dioxane moiety for selective BRAFV600E inhibition” (Eur J Med Chem, 2018).

Tests used:
A-375 [1] = test: Cell cycle arrest in human A375 cells assessed as accumulation at G2/M phase at 10 uM after 24 hrs by propidium iodide staining based flow cytometry (reference value: 5.1%); assay type: functional
A-375 [2] = test: Cell cycle arrest in human A375 cells assessed as accumulation at S phase at 5 uM after 24 hrs by propidium iodide staining based flow cytometry (reference value: 21.3%); assay type: functional
A-375 [3] = test: Cell cycle arrest in human A375 cells assessed as accumulation at G2/M phase at 2 uM after 72 hrs by propidium iodide staining based flow cytometry (reference value: 5.1%); assay type: functional
A-375 [4] = test: Cell cycle arrest in human A375 cells assessed as accumulation at G2/M phase at 2 uM after 48 hrs by propidium iodide staining based flow cytometry (reference value: 5.1%); assay type: functional
A-375 [5] = test: Induction of apoptosis in human A375 cells assessed as necrotic cells at 2 uM after 24 hrs by Annexin V-FITC/PI staining based flow cytometry (reference value: 1.55%); assay type: functional
A-375 [6] = test: Induction of apoptosis in human A375 cells assessed as early apoptotic cells at 2.5 uM after 24 hrs by Annexin V-FITC/PI staining based flow cytometry (reference value: 5.45%); assay type: functional
A-375 [7] = test: Cell cycle arrest in human A375 cells assessed as accumulation at S phase at 2 uM after 48 hrs by propidium iodide staining based flow cytometry (reference value: 21.3%); assay type: functional
[8] = Cytotoxicity against HEK293T cells assessed as decrease in cell viability after 48 hrs by MTT assay; assay type: cell-based, HEK-293T; settings: human
Outline: (§1)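 MTT reduction assay. Cell lines grown to log phase in DMEM with 10% FBS (A375 in DMEM with sodium pyruvate added), seeded at 10⁴ cells/well in 96-well plates. Three replicate wells per concentration, each assay run three times, GI50 averaged.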

A-375 [9] = test: Induction of apoptosis in human A375 cells assessed as necrotic cells at 2 uM after 48 hrs by Annexin V-FITC/PI staining based flow cytometry (reference value: 1.55%); assay type: functional
A-375 [10] = test: Induction of apoptosis in human A375 cells assessed as late apoptotic cells at 20 uM after 24 hrs by Annexin V-FITC/PI staining based flow cytometry (reference value: 4.26%); assay type: functional
[11] = target: Dual specificity mitogen-activated protein kinase kinase; MEK1/2 (Homo sapiens, UniProt P36507+Q02750); test: Inhibition of MEK1/2 (unknown origin); assay type: protein assay
A-375 [12] = test: Induction of apoptosis in human A375 cells assessed as early apoptotic cells at 20 uM after 24 hrs by Annexin V-FITC/PI staining based flow cytometry (reference value: 5.45%); assay type: functional
A-375 [13] = test: Cell cycle arrest in human A375 cells assessed as accumulation at G2/M phase at 20 uM after 24 hrs by propidium iodide staining based flow cytometry (reference value: 5.1%); assay type: functional
A-375 [14] = test: Cell cycle arrest in human A375 cells assessed as accumulation at S phase at 10 uM after 24 hrs by propidium iodide staining based flow cytometry (reference value: 21.3%); assay type: functional
WM 266-4 = test: Antiproliferative activity against human WM266.4 cells after 48 hrs by MTT assay; assay type: functional; settings: WM 266-4, 48 h; outline: as §1
A-375 [15] = test: Cell cycle arrest in human A375 cells assessed as accumulation at G1 phase at 20 uM after 24 hrs by propidium iodide staining based flow cytometry (reference value: 73.6%); assay type: functional
A-375 [16] = test: Induction of apoptosis in human A375 cells assessed as early apoptotic cells at 2 uM after 24 hrs by Annexin V-FITC/PI staining based flow cytometry (reference value: 5.42%); assay type: functional
Outline: (§2)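 Apoptosis time course. A375 cells in 24-well plates (about 10⁵/well) at 2 µM for 0, 24, 48 and 72 h. Harvested by trypsin, washed in PBS, stained 15 min at room temperature in the dark with Annexin V-FITC/PI, analysed by flow cytometry.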

[17] = target: Serine/threonine-protein kinase B-raf (Mus musculus, UniProt P28028, V600E); test: Inhibition of mouse full length GST-tagged BRAF V600E mutant using recombinant human full length N-terminal His-tagged MEK1 as substrate preincubated for 1 hr followed by substrate addition measured after 25 mins
Serine/threonine-protein kinase B-raf (Mus musculus, UniProt P28028, V600E), sequence (P28028 whole entry, looked up, stated change not applied): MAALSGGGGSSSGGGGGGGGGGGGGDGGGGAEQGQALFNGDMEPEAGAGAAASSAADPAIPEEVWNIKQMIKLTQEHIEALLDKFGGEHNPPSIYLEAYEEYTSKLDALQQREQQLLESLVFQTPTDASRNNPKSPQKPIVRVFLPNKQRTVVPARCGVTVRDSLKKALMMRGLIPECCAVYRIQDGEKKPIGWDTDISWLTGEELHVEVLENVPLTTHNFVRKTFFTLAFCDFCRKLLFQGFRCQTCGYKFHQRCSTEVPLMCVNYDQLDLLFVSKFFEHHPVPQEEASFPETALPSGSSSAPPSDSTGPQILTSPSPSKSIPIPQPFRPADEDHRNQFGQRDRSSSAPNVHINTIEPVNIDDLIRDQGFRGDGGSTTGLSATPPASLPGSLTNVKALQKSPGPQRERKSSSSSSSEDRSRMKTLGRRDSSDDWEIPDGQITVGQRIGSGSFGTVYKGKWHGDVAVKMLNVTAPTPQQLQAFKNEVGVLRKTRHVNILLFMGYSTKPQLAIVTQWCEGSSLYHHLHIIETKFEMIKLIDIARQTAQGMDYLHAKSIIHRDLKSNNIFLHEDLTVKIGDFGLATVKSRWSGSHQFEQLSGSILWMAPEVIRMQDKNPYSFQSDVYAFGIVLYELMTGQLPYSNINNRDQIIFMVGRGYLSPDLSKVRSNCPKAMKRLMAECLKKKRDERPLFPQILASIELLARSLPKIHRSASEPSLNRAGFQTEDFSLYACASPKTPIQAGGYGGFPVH

[18] = system: Serine/threonine-protein kinase B-raf (Homo sapiens), P15056 [V600E]; test: Inhibition of BRAF V600E mutant in human A375 cells assessed as decrease in MEK1/2 phosphorylation after 30 mins by Western blot analysis; assay type: cell-based
Serine/threonine-protein kinase B-raf (Homo sapiens), P15056 [V600E], sequence (P15056 whole entry V600E): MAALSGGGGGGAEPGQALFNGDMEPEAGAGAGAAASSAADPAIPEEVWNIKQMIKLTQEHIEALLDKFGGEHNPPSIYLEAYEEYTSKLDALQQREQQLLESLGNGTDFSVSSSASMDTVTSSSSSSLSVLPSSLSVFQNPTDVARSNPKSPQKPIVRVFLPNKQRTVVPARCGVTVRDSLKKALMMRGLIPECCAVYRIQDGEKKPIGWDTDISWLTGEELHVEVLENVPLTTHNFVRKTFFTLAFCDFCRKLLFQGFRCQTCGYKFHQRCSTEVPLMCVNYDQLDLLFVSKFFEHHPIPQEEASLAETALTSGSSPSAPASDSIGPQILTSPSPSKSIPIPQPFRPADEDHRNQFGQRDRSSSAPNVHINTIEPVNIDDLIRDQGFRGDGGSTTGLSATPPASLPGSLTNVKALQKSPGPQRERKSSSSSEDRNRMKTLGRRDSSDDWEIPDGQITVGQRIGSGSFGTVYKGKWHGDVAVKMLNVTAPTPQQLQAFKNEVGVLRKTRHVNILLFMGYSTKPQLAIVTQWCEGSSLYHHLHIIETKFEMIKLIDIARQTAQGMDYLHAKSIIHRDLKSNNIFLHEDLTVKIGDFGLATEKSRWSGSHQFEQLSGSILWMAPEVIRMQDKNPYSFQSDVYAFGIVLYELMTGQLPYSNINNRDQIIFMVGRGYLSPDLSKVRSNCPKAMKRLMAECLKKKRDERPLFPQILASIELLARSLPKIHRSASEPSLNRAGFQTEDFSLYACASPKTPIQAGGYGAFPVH
Outline: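 A375 cells treated with compound at 0, 0.05, 0.1 and 0.5 µM, then PBS-rinsed and lysed in RIPA with protease inhibitors on ice for 30 min. Lysate was cleared at 12,000 g, 4 °C, and protein assayed by BCA. Samples run on SDS-PAGE and transferred to PVDF. Membranes were milk-blocked, probed with primary antibody (1:500) overnight at 4 °C, then secondary antibody (1:5000) for 1 h at room temperature.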

A-375 [19] = test: Cell cycle arrest in human A375 cells assessed as accumulation at G1 phase at 2 uM after 48 hrs by propidium iodide staining based flow cytometry (reference value: 73.6%); assay type: functional
[20] = target: Serine/threonine-protein kinase B-raf (Homo sapiens, UniProt P15056); test: Inhibition of recombinant human full length GST-tagged wild type BRAF expressed in baculovirus expression system using recombinant human full length N-terminal His-tagged MEK1 as substrate preincubated for 1 hr followed by substrate addition measured after 25 mins
Serine/threonine-protein kinase B-raf (Homo sapiens, UniProt P15056), sequence (P15056 whole entry): as the sequence (P15056 whole entry V600E) above, with E600V counted along it

A-375 [21] = test: Induction of apoptosis in human A375 cells assessed as viable cells at 10 uM after 24 hrs by Annexin V-FITC/PI staining based flow cytometry (reference value: 88.7%); assay type: functional; settings: A-375, 24 h, read-out: Activity
Mus musculus = test: Toxicity in nude mouse xenografted with human A375 cells assessed as body weight loss at 5 to 10 mg/kg, ip administered every second day for 14 days and measured every 2 days; assay type: organism-based; settings: in vivo
Outline: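 Nude mice bearing subcutaneous right-flank A375 xenografts (3×10⁶ cells in cold PBS) were randomized into groups of 5 at about 100 mm³. Compounds were suspended in olive oil and given intraperitoneally every second day for 14 days. Body weight was recorded every two days.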

A-375 [22] = test: Induction of apoptosis in human A375 cells assessed as viable cells at 2 uM after 24 hrs by Annexin V-FITC/PI staining based flow cytometry (reference value: 89.4%); assay type: functional; settings: A-375, 24 h, read-out: Activity
A-375 [23] = test: Induction of apoptosis in human A375 cells after 24 to 72 hrs by Annexin V-FITC/PI staining based flow cytometry; assay type: functional, cell-based; outline: as §2
A-375 [24] = test: Induction of apoptosis in human A375 cells assessed as viable cells at 2.5 uM after 24 hrs by Annexin V-FITC/PI staining based flow cytometry (reference value: 88.7%); assay type: functional; settings: A-375, 24 h, read-out: Activity
A-375 [25] = test: Effect on total ERK1/2 protein level in human A375 cells after 30 mins by Western blot analysis; assay type: ADME, cell-based; settings: a-375, 0.5 h
Outline: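 Western blot. Cells rinsed in cold PBS, lysed 30 min on ice in RIPA with protease inhibitors (1:100), cleared at 12,000 g, 4 °C. Protein measured by BCA, resolved by SDS-PAGE, transferred to PVDF, blocked in skim milk. Primary antibodies 1:500 overnight at 4 °C; secondary 1:5000 for 1 h at room temperature.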

A-375 [26] = test: Cell cycle arrest in human A375 cells assessed as accumulation at S phase at 20 uM after 24 hrs by propidium iodide staining based flow cytometry (reference value: 21.3%); assay type: functional

Work on `COc1cccc(C2=NN(C(=S)Nc3ccccc3)C(c3ccc4c(c3)OCCO4)C2)c1` (stereo not drawn) yielded an Activity (A-375 [1]) of 18.1%, an Activity (A-375 [2]) of 28.4% and an Activity (A-375 [3]) of 36.8%. For the same compound, the Activity (A-375 [4]) was 15%, the Activity (A-375 [5]) was 2.56% and the Activity (A-375 [6]) was 16.7%. The Activity (A-375 [7]) was 26.2%, the GI50 at 48 h [8] was greater than 200000 nM and the Activity (A-375 [9]) was 3.05%. It also gave an Activity (A-375 [10]) of 11%, an IC50 [11] of 195000 nM and an Activity (A-375 [12]) of 49.6%. For the same compound, the Activity (A-375 [13]) was 30.2%, the Activity (A-375 [14]) was 13.8% and the GI50 (WM 266-4) was 1380 nM. For the same compound, the Activity (A-375 [15]) was 52.8%, the Activity (A-375 [16]) was 10.9% and the IC50 [17] was 60 nM. For the same compound, the inhibition [18] was “Dose-dependent effect”, the Activity (A-375 [19]) was 58.8% and the IC50 [20] was greater than 200000 nM. The viability at 10 µM (A-375 [21]) was 41.5%, the Activity (Mus musculus) was “Non-Toxic” and the viability at 2 µM (A-375 [22]) was 80.8%. The Activity (A-375 [23]) was “Dose-dependent effect”, the viability at 2.5 µM (A-375 [24]) was 74.4% and the Activity (A-375 [25]) was “Non-Toxic”. The Activity (A-375 [26]) was 16.9%.
